From ChEMBL document CHEMBL3616414, “Macrocyclic Envelope Glycoprotein Antagonists that Irreversibly Inactivate HIV-1 before Host Cell Encounter” (J Med Chem, 2015) come the findings set out here.

A value given as a limit tells only on which side of the number the result lay.

Data set [1] is described as follows: Inhibition of HIV1 gp120 binding to CD4 by SPR competition binding assay. Details: species or system Human immunodeficiency virus 1. (In general: Surface plasmon resonance follows binding to a sensor surface in real time, without labels.)
Data set [2] is described as follows: Inhibition of HIV1 gp120 binding to 17b antibody by SPR competition binding assay. Set-up: species or system Human immunodeficiency virus 1.
Data set [3] in a line: Stability assessed as chymotrypsin (unknown origin)-mediated compound degradation incubated for 20 hrs at 37 degC by HPLC and ESI-MS method. The class given is ADME. The settings on record: human. In a few lines:
(§1)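 Each peptide was incubated on its own with a single protease (trypsin or chymotrypsin) at 37 °C. Digestion was tracked by HPLC and ESI-MS for remaining intact peptide. For chymotrypsin, samples were taken after 30 min, and the cyclic peptide was also checked after 20 h and 40 h.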

Data set [4] is described as follows: Stability assessed as chymotrypsin (unknown origin)-mediated compound degradation incubated for 30 mins at 37 degC by HPLC and ESI-MS method. The class given is ADME. The settings on record: human, 0.5 h. In a few lines:
as §1

Data set [5] can be described thus: Stability assessed as chymotrypsin (unknown origin)-mediated compound degradation incubated for 5 hrs at 37 degC by HPLC and ESI-MS method. The class given is ADME. The settings on record: human. In a few lines:
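Each peptide incubated on its own with chymotrypsin at 37 °C. Digestion followed over time by HPLC, with ESI-MS used to check the intact peptide and its fragments. Extended sampling at 20 h and 40 h was also done.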

Data set [6] can be described thus: Stability assessed as chymotrypsin (unknown origin)-mediated compound degradation incubated for 40 hrs at 37 degC by HPLC and ESI-MS method. Type of data set: ADME. The settings on record: human. The method in brief:
as §1

Data set [7] can be described thus: Stability assessed as trypsin (unknown origin)-mediated compound degradation incubated for 5 hrs at 37 degC by HPLC and ESI-MS method. The class given is ADME. The settings on record: human. In a few lines: as §1

As usually defined, the IC50 is the concentration needed to halve the response being measured. Higher therefore signals a need for much substance. With `CC[C@@H](C)[C@@H](N)C(=O)N[C@H]1CCC(=O)NCCCC[C@H](C(N)=O)NC(=O)[C@@H](Cc2c[nH]c3ccccc23)NC(=O)[C@H]2C[C@@H](n3cc(CCc4ccccc4)nn3)CN2C(=O)[C@@H]([C@H](C)CC)NC(=O)[C@@H](CC(N)=O)NC1=O`, the IC50 in data set [1] was determined as 138 nM; in data set [2], 269 nM.

In the case of `CC[C@@H](C)[C@H]1NC(=O)[C@@H](CC(N)=O)NC(=O)[C@@H](N)CCC(=O)NCCCC[C@H](C(N)=O)NC(=O)[C@@H](Cc2c[nH]c3ccccc23)NC(=O)[C@H]2C[C@@H](n3cc(CCc4ccccc4)nn3)CN2C1=O`, the half-maximal inhibitory concentration (IC50) in data set [1] and in data set [2] was above 40000 nM throughout.

Regarding `CC[C@@H](C)[C@H]1NC(=O)[C@@H](CC(N)=O)NC(=O)[C@@H](N)CC(=O)NCCCC[C@H](C(N)=O)NC(=O)[C@@H](Cc2c[nH]c3ccccc23)NC(=O)[C@H]2C[C@@H](n3cc(CCc4ccccc4)nn3)CN2C1=O`, the Stability entry in data set [3], in data set [4], in data set [5], in data set [6] and in data set [7] (5 h) was “Stable” in each case. Also, the values for the IC50 in data set [1] and in data set [2] were 85 nM and 96 nM, respectively.

For `CC[C@@H](C)[C@H]1NC(=O)[C@@H](CC(N)=O)NC(=O)[C@@H](N)CC(=O)NCCC[C@H](C(N)=O)NC(=O)[C@@H](Cc2c[nH]c3ccccc23)NC(=O)[C@H]2C[C@@H](n3cc(CCc4ccccc4)nn3)CN2C1=O`, the IC50 in data set [1] came out at 5700 nM; in data set [2], 3900 nM.

`CC[C@@H](C)[C@H]1NC(=O)[C@@H](CC(N)=O)NC(=O)[C@@H](N)CCC(=O)NCC[C@H](C(N)=O)NC(=O)[C@@H](Cc2c[nH]c3ccccc23)NC(=O)[C@H]2C[C@@H](n3cc(CCc4ccccc4)nn3)CN2C1=O`: the IC50 in data set [1] and in data set [2] was above 20000 nM each time.

Consider `CC[C@@H](C)[C@H]1NC(=O)[C@@H](CC(N)=O)NC(=O)[C@@H](N)CC(=O)NCC[C@H](C(N)=O)NC(=O)[C@@H](Cc2c[nH]c3ccccc23)NC(=O)[C@H]2C[C@@H](n3cc(CCc4ccccc4)nn3)CN2C1=O`, for which the values for the IC50 in data set [1] and in data set [2] were 500 nM and 400 nM, respectively.

With `CC[C@@H](C)[C@@H](NC(=O)[C@@H](CC(N)=O)NC(=O)[C@@H](N)CC(=O)O)C(=O)N1C[C@H](n2cc(CCc3ccccc3)nn2)C[C@@H]1C(=O)N[C@H](Cc1c[nH]c2ccccc12)C(=O)N[C@H](CCCCN)C(N)=O`, the results for the Drug degradation in data set [4] and in data set [5] were 100% and 60%, respectively. Moreover, the metabolised at 5 h in data set [7] (trypsin, read-out: Drug degradation) was 60%.
